Data: ChEMBL document CHEMBL1126900, “Transformation of heterocyclic reversible monoamine oxidase-B inactivators into irreversible inactivators by N-methylation” (J Med Chem, 1993)

Molecular target: T1, Amine oxidase [flavin-containing] B (Bos taurus, UniProt P56560)
T1 sequence (P56560 whole entry): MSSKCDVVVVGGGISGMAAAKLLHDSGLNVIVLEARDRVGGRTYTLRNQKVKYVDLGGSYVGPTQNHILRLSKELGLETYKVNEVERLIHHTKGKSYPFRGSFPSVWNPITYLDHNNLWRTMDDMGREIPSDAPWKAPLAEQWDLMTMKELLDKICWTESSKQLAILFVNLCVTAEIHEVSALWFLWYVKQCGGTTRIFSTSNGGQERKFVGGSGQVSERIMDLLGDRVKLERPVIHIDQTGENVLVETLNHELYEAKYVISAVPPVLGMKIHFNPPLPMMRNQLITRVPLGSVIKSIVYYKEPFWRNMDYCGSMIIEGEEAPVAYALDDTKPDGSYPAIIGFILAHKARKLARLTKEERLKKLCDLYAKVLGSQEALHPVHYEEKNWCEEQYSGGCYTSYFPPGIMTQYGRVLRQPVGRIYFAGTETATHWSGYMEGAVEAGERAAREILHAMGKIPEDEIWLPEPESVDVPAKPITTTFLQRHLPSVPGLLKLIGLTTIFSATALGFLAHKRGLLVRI
Test: Kinetic constant for inactivation of MAO B from replot of half-lives of inactivation
Conditions: for kinact: cattle
Summary of the method: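 Bovine liver MAO-B (specific activity 4–6 units/mg) preincubated at 25 °C with inactivator hydrochloride at various concentrations, or none (control), in 100 mM potassium phosphate pH 7.40 with 2.0 mM glutathione. Aliquots taken periodically and assayed with 0.50 mM cinnamylamine in 100 mM Tris pH 9.0, 25 °C. Activity corrected against control. KI and kinact obtained by Kitz–Wilson replot of inactivation half-lives.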

SMILES | Ki | kinact
COc1ccc(N2CC(CN)CC2=O)cc1 (stereo unspecified) | 6.7 mM | 1.12e-05 s⁻¹
CNCC1CC(=O)N(c2ccc(OC)cc2)C1 (stereo unspecified) | 50 mM | 5.83e-05 s⁻¹
CNCC1CN(c2ccc(OC)cc2)C(=O)O1 (stereo unspecified) | 4.7 mM | 3.17e-05 s⁻¹
COc1ccc(N2CC(CN(C)C)CC2=O)cc1 (stereo unspecified) | 300 mM | 5.83e-05 s⁻¹
CN(C)CC1CN(c2ccc(OCc3cccc(Cl)c3)cc2)C(=O)O1 (stereo unspecified) | 0.5 mM | 0.00137 s⁻¹
COc1ccc(C2CC(CN)OC2=O)cc1 (stereo unspecified) | 6.7 mM | 7.33e-05 s⁻¹
NCC1CN(c2ccc(OCc3cccc(Cl)c3)cc2)C(=O)O1 (stereo unspecified) | 0.067 mM | 0.00233 s⁻¹
COc1ccc(N2CC(CN(C)C)OC2=O)cc1 (stereo unspecified) | 13.3 mM | 5e-05 s⁻¹
COc1ccc(N2CC(CN)OC2=O)cc1 (stereo unspecified) | – | 1.33e-05 s⁻¹
CNCC1CN(c2ccc(OCc3cccc(Cl)c3)cc2)C(=O)O1 (stereo unspecified) | 0.2 mM | 0.000417 s⁻¹
COc1ccc([C@H]2C[C@@H](CN(C)C)OC2=O)cc1 | 200 mM | 0.000283 s⁻¹
